Platelet DG rel – platelet dense granule release activity | human platelet-rich plasma, SFLLRN dense granule ATP release, luminescence | inhibition, %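 (compounds screened at 7.5 µM in platelet-rich plasma)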 | hit rate 0.22% among 300,000 | AID 1663;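 active means mean replicate score, as percent of positive control, at or above 50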
SENP8 block-1 – blocks the human protease SENP8; Q96LD8; purified SENP8, Z-RLRGG-aminoluciferin cleavage, luminescence; inhibition, % at 10 µM; hit rate 1.2% among 330,000; AID 2540; in the data active means inhibition above about 50%
Target sequence (Q96LD8 whole entry, looked up): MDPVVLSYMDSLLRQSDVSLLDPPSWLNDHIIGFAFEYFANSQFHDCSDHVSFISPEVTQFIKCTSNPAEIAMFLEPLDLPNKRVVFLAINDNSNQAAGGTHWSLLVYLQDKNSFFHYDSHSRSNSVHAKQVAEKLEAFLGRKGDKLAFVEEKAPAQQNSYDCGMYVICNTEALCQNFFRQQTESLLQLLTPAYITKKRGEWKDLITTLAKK
SENP7 inh – blocks the human protease SENP7. Q9BQF6. recombinant SENP7, Z-RLRGG-aminoluciferin luminescence, 40 min. inhibition, % at 5 µM. hit rate 1.5% among 330,000;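 active means inhibition above about 50% at the single test dose, limit read from the data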
Target sequence (Q9BQF6 706-1050 limits assumed): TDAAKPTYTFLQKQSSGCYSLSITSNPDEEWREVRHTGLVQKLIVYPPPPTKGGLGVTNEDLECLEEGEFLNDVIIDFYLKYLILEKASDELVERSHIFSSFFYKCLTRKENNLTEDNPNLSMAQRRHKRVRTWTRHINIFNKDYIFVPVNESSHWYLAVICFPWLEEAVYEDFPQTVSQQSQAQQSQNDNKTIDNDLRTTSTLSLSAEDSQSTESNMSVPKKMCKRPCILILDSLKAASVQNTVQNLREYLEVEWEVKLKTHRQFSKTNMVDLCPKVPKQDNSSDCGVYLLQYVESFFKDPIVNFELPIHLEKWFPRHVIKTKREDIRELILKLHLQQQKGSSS
SENP6 block – SENP6 protease inhibition | hit rate 1.8% among 330,000 | Recombinant SENP6 catalytic domain, aminoluciferin luminescence | Q9GZR1 | inhibition, % at 10 µM;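 active means inhibition above about 50% at the single tested dose, limit read from the data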
SENP8 block-2 – SENP8 (human) protease inhibition; hit rate 0.64% among 360,000; recombinant SENP8, Nedd8 substrate fluorescence; inhibition, % at 20 µM; Q96LD8; in the data active means inhibition mostly above about 40%, no sharp cut-off; inactive means mostly below about 27%
SENP1 FRET inh – inhibitors of human SENP1 SUMO protease catalytic domain; recombinant SENP1 catalytic domain, CyPet-SUMO1-YPet FRET cleavage; inhibition, % at 10 µM; hit rate 0.21% among 360,000; AID 624204;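 active means inhibition at least 30% at 10 µM, raw YFP signal under a set limit, fluorescence ratio 0.5 to 1.5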
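Material – human SENP1 catalytic domain · Input – SENP1 enzyme, 20 pM final · Compound dosing – single concentration of 10 µM compound, 0.5% DMSO final · Timing – enzyme reaction for 50 min at room temperature, dark · Measured by – FRET fluorescence in CFP and YFP emission channels · Control set – no-enzyme wells low, DMSO-plus-enzyme wells high control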
SENP8 confirm – human SENP8 inhibition, confirmed | shares compounds with SENP7 inh | Recombinant SENP8, Z-RLRGG-aminoluciferin luminescence, 60 min | inhibition, % at 12.5 µM | hit rate 40% among 6,200 | AID 488912;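 active means mean inhibition across replicates above about 50%, limit read from the data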
SENP6 conf – human SENP6 inhibition, confirmed; shares compounds with SENP7 inh; recombinant SENP6, Z-RLRGG-aminoluciferin luminescence; inhibition, % at 12.5 µM; hit rate 58% among 6,200; AID 488915
SENP7 confirm – human SENP7 inhibition, confirmed; inhibition, % at 12.5 µM; recombinant SENP7, Z-RLRGG-aminoluciferin luminescence, 40 min; hit rate 69% among 6,200; shares compounds with SENP7 inh; AID 488917
Casp3 select – inhibits human caspase-3 in SENP selectivity test; shares compounds with SENP7 inh; purified caspase-3, Z-DEVD-aminoluciferin luminescence, 60 min; inhibition, % at 12.5 µM; hit rate 60% among 6,200;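 active means mean inhibition above about 50%, limit read from the data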
SENP luc ctr – luminescence interference (SENP counter-screen). shares compounds with SENP7 inh. hit rate 39% among 6,200. Pre-incubated SENP8/Z-RLRGG-aminoluciferin, luciferase luminescence interference. AID 488919. inhibition, % at 12.5 µM;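 active means mean inhibition above about 50% when retested at one dose, limit read from the data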
Each line names hits and unclear results; the compound was inactive in the other large screens (follow-up assays come after a bar, where shown). In the library only some 2.6% were active in any assay of this set; here they are far more common.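 How the source made its calls, unless noted: active means mean inhibition above about 50% in the one-dose retest (limit read from the data); inactive means the rest.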

Cc1cccc(C(=O)O/N=C(\N)c2ccc(Br)cc2)c1	none
N=c1oc2cc(O)ccc2cc1C(=O)Nc1ccccn1	none (no result: Platelet DG rel, SENP8 block-2, SENP1 FRET inh)
CCCn1nnnc1NCc1ccc(C(C)C)cc1	none
COc1ccc2nc(Nc3ccc4c(c3)OCO4)sc2c1	SENP7 inh 58 | SENP8 confirm inactive | SENP6 conf inactive | SENP7 confirm inactive | Casp3 select inactive | SENP luc ctr inactive
COCCCN(C(=O)CC1OC(=O)c2ccccc21)c1c(N)n(Cc2ccccc2)c(=O)[nH]c1=O (stereo not drawn)	none
Cc1nn2cc(-c3ncc(C(F)(F)F)cc3Cl)cnc2c1Br	SENP8 block-1 75.9, SENP7 inh 90.2, SENP6 block 83.0 | SENP8 confirm 60.9 | SENP6 conf 59.8 | SENP7 confirm inactive | Casp3 select inactive | SENP luc ctr inactive
O=[N+]([O-])c1ccc(O)c(C=Nc2cccc3ccccc23)c1	SENP8 block-1 61, SENP6 block 58 | SENP8 confirm inactive | SENP6 conf inactive | SENP7 confirm inactive | Casp3 select inactive | SENP luc ctr inactive
CC(C)(O)C#Cc1ccc(CN2CCC(n3nccc3NC(=O)C3CC3)CC2)cc1	none
Cc1ccc(-c2nc3ccccc3[nH]2)s1	Platelet DG rel 59.0, SENP8 block-1 92.8, SENP7 inh 97.2, SENP6 block 97.0, SENP1 FRET inh 58.6 | SENP8 confirm 95.9 | SENP6 conf 96.2 | SENP7 confirm 100.3 | Casp3 select 96.3 | SENP luc ctr 95.0
O=c1c2c(nc3cc(-c4ccccc4)[nH]n13)CCS2	SENP8 block-1 69, SENP6 block 78 | SENP8 confirm inactive | SENP6 conf inactive | SENP7 confirm inactive | Casp3 select inactive | SENP luc ctr inactive
CSc1ccc(/C=C/C(=O)Nc2ccccc2)cc1	SENP8 block-1 95.3, SENP7 inh 100.7, SENP6 block 85.1 (no result: Platelet DG rel) | SENP8 confirm 69.2 | SENP6 conf 98.3 | SENP7 confirm 102.1 | Casp3 select 97.3 | SENP luc ctr inactive
Cc1ccc(C=Nc2ccccc2C#N)s1	SENP8 block-1 67.4, SENP6 block 83.5 | SENP8 confirm inactive | SENP6 conf 66.6 | SENP7 confirm 86.7 | Casp3 select 71.8 | SENP luc ctr 62.1
Clc1ccc(C2=NN=C3COc4ccccc4N3C2)cc1	none
Cc1cccc(-c2nc3cc([N+](=O)[O-])ccc3o2)c1	SENP7 inh 81.9 | SENP8 confirm inactive | SENP6 conf inactive | SENP7 confirm 71.6 | Casp3 select 75.3 | SENP luc ctr inactive
Cc1cccc(NC(=O)Nc2cccc(F)c2)n1	none
CC(C)CC1C(=O)N(Cc2cn(CCC3OCCCO3)nn2)CCS(=O)(=O)N1Cc1ccc(-c2ccc(Cl)nc2)cc1 (stereo not drawn)	none (no result: Platelet DG rel, SENP8 block-1, SENP7 inh, SENP6 block)
COc1cc(/C=C2/CCc3ccccc3C2=O)cc(OC)c1OC	none
Cc1cccc(NC(=O)COC(=O)CCc2c[nH]c3ccccc23)c1	none (no result: Platelet DG rel)
O=C(Nc1ccc2c(c1)OCO2)c1noc2c1CCCCC2	SENP7 inh 60, SENP6 block 74 | SENP8 confirm 63 | SENP6 conf 63 | SENP7 confirm 87 | Casp3 select 67 | SENP luc ctr 69
Fc1ccc(-c2cnn3c(-c4ccncc4)ccnc23)cc1	none
Cc1nc(-c2ccc([N+](=O)[O-])cc2)sc1C(=O)O	SENP8 block-1 92, SENP7 inh 97, SENP6 block 91 | SENP8 confirm inactive | SENP6 conf inactive | SENP7 confirm 101 | Casp3 select 97 | SENP luc ctr 93
CN1CCN(C(=O)C[C@@H]2C[C@H]3c4cc(NC(=O)c5cccnc5)ccc4O[C@H]3[C@H](CO)O2)CC1	none (no result: Platelet DG rel, SENP8 block-1, SENP7 inh, SENP6 block)
COCCNC(=O)NC(=O)CN1C(=O)NC(Cc2c[nH]c3ccccc23)C1=O (stereo not drawn)	none
N/C(=N\OC(=O)COc1ccc(Br)cc1Cl)c1ccccn1	SENP8 block-1 85.9, SENP7 inh 97.0, SENP6 block 95.8 | SENP8 confirm 89.4 | SENP6 conf 87.4 | SENP7 confirm 96.6 | Casp3 select 81.5 | SENP luc ctr 88.6
COc1nccnc1NS(=O)(=O)c1ccc(N=Cc2c(C)[nH]n(-c3ccc(Cl)cc3)c2=O)cc1	none (no result: SENP8 block-2, SENP1 FRET inh)
CC1(C(=O)NS(=O)(=O)c2ccc(Cl)cc2)CCN1C(=O)C/C=C/c1ccccc1 (stereo not drawn)	none (no result: Platelet DG rel, SENP8 block-1, SENP7 inh, SENP6 block)
Nc1ccc2oc(-c3cc(Br)ccc3Cl)nc2c1	none
Clc1ccc2nc(N3CCCCC3)sc2c1	SENP8 block-1 88, SENP7 inh 90, SENP6 block 97 | SENP8 confirm 78 | SENP6 conf 84 | SENP7 confirm 89 | Casp3 select 82 | SENP luc ctr inactive
C(=C\c1ccccc1)/C=N/Nc1nc2ccccc2s1	SENP6 block 51.2 | SENP8 confirm inactive | SENP6 conf inactive | SENP7 confirm inactive | Casp3 select inactive | SENP luc ctr inactive
CCn1c(C)nc2cc(-c3nc4n(n3)Cc3ccccc3-4)ccc21	Platelet DG rel 97, SENP8 block-1 96, SENP7 inh 100, SENP6 block 96 | SENP8 confirm 99 | SENP6 conf 100 | SENP7 confirm 103 | Casp3 select 99 | SENP luc ctr 86
Nc1c(SCCC(=O)O)ccc2c1C(=O)c1ccccc1C2=O	SENP8 block-1 84, SENP6 block 89 | SENP8 confirm 93 | SENP6 conf 93 | SENP7 confirm 98 | Casp3 select 94 | SENP luc ctr 92
Cc1nnnn1CC(=O)Nc1cccc([N+](=O)[O-])c1	none
Cc1cccc(C(=O)Nc2nc3ccc(S(C)(=O)=O)cc3s2)c1	SENP8 block-1 63, SENP7 inh 74, SENP6 block 75 | SENP8 confirm inactive | SENP6 conf inactive | SENP7 confirm 88 | Casp3 select 78 | SENP luc ctr inactive
COc1ccc(C(=O)C2CCCN(Cc3cccn3-c3ccc(Cl)cn3)C2)c(OC)c1 (stereo not drawn)	none
O=C(Nc1cccc(F)c1)Nc1ccc(Cl)cn1	none
O=C(O)c1ccc(NC2=Nc3cccc4cccc2c34)cc1	none (no result: SENP8 block-1, SENP7 inh, SENP6 block)
Cc1ccc(CN2CCN(CC(=O)N/N=C/c3ccccc3F)CC2)cc1	SENP6 block 55 | SENP8 confirm inactive | SENP6 conf inactive | SENP7 confirm inactive | Casp3 select inactive | SENP luc ctr inactive
COc1cccc(CN2CC(C(=O)N3CCOCC3)CCC2=O)c1 (stereo not drawn)	none

Bioassay records as filed in PubChem.
